Experimental data reported in publication PMC9079187 (ACS nano, 2021).
Read-outs that look alike come from different tables or passages of the source.

Experiments:
[1] = tested on: hippocampus of middle aged humans; settings: middle aged humans of around 40 years of age; contrast agent; cited from earlier work
Dynamic light scattering = assay type: physicochemical; settings: DLS, Malvern Zetasizer Nano; DPBS pH 7.4, 0.05 mM, filtered 0.22 μm
[2] = Zeta potential measurement; assay type: physicochemical; settings: Malvern Zetasizer Nano; with NPs
human claudin-4 = molecular target: T1, human claudin-4 (Homo sapiens, UniProt O14493); experiment: Microscale thermophoresis; assay type: binding; settings: MST; buffer with 0.1% n-Undecyl-β-D-Maltopyranoside; 23°C; C1C2-NP fixed at 70 nM, claudin-4 0.8-28000 nM
T1 sequence (O14493 1-209): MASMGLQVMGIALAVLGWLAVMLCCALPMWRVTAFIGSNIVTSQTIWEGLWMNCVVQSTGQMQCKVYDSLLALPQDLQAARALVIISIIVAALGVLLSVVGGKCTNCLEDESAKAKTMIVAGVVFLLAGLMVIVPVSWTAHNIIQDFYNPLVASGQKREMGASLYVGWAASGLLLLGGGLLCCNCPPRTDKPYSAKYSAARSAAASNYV
Summary of the method: (§1)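 Microscale thermophoresis on a Monolith instrument. AF647-labelled test NP was held at 70 nM against titrated human claudin-3 (0.4–14000 nM), claudin-4 (0.8–28000 nM) or claudin-9 (0.6–20000 nM). Buffer was 10 mM Tris-HCl pH 8.0, 100 mM NaCl, 4% glycerol and 0.1% n-undecyl-β-D-maltopyranoside. As a non-specific control, detergent was titrated 10 mM–0.7 μM against 1 μM AF647-labelled control NP.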

[3] = molecular target: T2, claudin-1 on brain endothelial cells (Mus musculus, UniProt O88551); assay type: in vivo; settings: corpus callosum and hippocampus, confocal, ~2 hrs post-injection
T2 sequence (O88551 1-211): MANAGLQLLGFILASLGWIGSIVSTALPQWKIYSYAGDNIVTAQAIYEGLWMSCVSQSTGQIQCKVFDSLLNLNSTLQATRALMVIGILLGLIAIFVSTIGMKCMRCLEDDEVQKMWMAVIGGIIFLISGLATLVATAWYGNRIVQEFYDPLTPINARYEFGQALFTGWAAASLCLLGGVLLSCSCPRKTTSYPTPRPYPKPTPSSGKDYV
Summary of the method: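 Male and female C57BL/6J mice, 2 and 12 months old, received 100 μL of 0.5 mM test NP by tail vein, then a 100 μL PBS flush. About 2 h after injection they were perfused with 4% PFA and brains fixed 24 h. Sections were blocked 1 h at RT, stained overnight at 4 °C with rat anti-CD31 (1:250) and rabbit anti-claudin-1 (1:100), then AF488/AF555 secondaries (1:250, 2 h, RT) and DAPI. Confocal imaging used a 40x objective; colocalization was quantified with JACoP on ≥3 random fields per region per mouse.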

human claudin-3 = molecular target: T3, human claudin-3 (Homo sapiens, UniProt O15551); experiment: Microscale thermophoresis; assay type: binding; settings: MST; claudin-3 0.4-14000 nM; C1C2-NP fixed at 70 nM; buffer with 0.1% n-Undecyl-β-D-Maltopyranoside; 23°C
T3 sequence (O15551 1-220): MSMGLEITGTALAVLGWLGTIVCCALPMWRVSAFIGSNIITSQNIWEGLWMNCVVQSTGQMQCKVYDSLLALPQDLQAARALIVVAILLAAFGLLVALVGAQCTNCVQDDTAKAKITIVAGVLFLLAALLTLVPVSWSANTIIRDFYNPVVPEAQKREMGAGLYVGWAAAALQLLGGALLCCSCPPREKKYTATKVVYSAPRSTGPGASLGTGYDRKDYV
Summary of the method: as §1

human claudin-9 = molecular target: T4, human claudin-9 (Homo sapiens, UniProt O95484); experiment: Microscale thermophoresis; assay type: binding; settings: MST; buffer with 0.1% n-Undecyl-β-D-Maltopyranoside; 23°C; C1C2-NP fixed at 70 nM, claudin-9 0.6-20000 nM
T4 sequence (O95484 1-217): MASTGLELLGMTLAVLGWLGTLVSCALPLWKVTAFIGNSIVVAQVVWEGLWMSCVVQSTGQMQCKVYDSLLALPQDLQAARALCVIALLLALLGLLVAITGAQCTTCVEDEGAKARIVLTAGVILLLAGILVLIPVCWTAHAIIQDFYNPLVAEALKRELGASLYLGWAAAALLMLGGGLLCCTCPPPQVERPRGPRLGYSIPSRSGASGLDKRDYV
Summary of the method: as §1

[4] = Biodistribution in peripheral organs by ICP-MS; assay type: in vivo, mouse; settings: ICP-MS of Gd
Summary of the method: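 Male and female C57BL/6J mice, three aged 2 months and three aged 12 months, received 100 μL of 0.5 mM control or targeted Gd-oxide NPs. Transcardial perfusion with ice-cold DPBS followed at 1 hr. Heart, lung, liver, kidneys, spleen, colon and intestine were weighed and digested in HNO3 at 100 °C for 120 minutes. Samples were filtered, diluted and measured for Gd by ICP-MS.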

[5] = molecular target: T5, human claudin-1 expressed in bEnd.3 cells (Homo sapiens, UniProt O95832); assay type: cell-based; settings: plasmid transfection; NP incubation 4 hrs; fluorescence
T5 sequence (O95832 1-211): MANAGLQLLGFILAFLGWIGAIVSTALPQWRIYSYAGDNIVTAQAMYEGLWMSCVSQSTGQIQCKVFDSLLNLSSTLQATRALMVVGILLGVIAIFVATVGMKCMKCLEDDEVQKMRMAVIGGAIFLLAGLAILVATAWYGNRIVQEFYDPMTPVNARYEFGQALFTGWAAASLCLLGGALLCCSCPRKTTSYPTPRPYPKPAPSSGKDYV
Summary of the method: (§2)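 bEnd.3 mouse brain endothelial cells were grown in DMEM. For mouse claudin-1, cells were treated with ethanol (50 mM) to induce expression. For human claudin-1, cells were transfected with a pCMV plasmid encoding it. Cells were then incubated with AF-647-labelled targeted NPs for 4 hrs and imaged by fluorescence. Claudin-1 induction was checked by western blot relative to β-actin.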

[6] = molecular target: T6, mouse claudin-1 in bEnd.3 cells (Mus musculus, UniProt O88551); experiment: In vitro fluorescence imaging of NP binding to bEnd.3 cells; assay type: cell-based
T6 sequence (O88551 1-211): T2 sequence (O88551 1-211)
Summary of the method: as §2

[7] = molecular target: C1C2-NP (C1C2 peptide conjugated to PEG diacid coated Gd nanoparticles, AF647 labeled); experiment: MST

CNC[C@H](O)[C@@H](O)[C@H](O)[C@H](O)CO.CNC[C@H](O)[C@@H](O)[C@H](O)[C@H](O)CO.O=C([O-])CN(CCN(CC(=O)[O-])CC(=O)O)CCN(CC(=O)O)C(COCc1ccccc1)C(=O)[O-].[Gd+3] (centres unmarked) [MultiHance]
K^trans, hippocampus [1]: ~ 0.001 min^−1

GSQIYMICNQFYTPGGTG [Ocldn207-NP]
Hydrodynamic size (Dynamic light scattering): 14.23±0.11 nm
Zeta Potential [2]: 3.65±0.19 mV

QEFYDPLTPINARYE [Cldn146-NP]
Hydrodynamic size (Dynamic light scattering): 13.94±0.08 nm
Zeta Potential [2]: 1.62±0.13 mV

SCVSQSTGQIQCKVFDSLLNLNSTLQAT [Cldn53-NP]
Hydrodynamic size (Dynamic light scattering): 13.8±0.11 nm
Zeta Potential [2]: 2.24±0.18 mV

SSVSQSTGQIQSKVDSLLNLNSTQATR [C1C2-NP]
Hydrodynamic size (Dynamic light scattering): 14.5±0.13 nm
binding to human claudin-4 (in words) (human claudin-4): quite weak
colocalization of claudin-1, CD31 and nanoparticles in brain ([3]; 2-month-old mice): not observed
colocalization of claudin-1, CD31 and nanoparticles in brain ([3]; 12-month-old mice): colocalization
binding to human claudin-3 (in words) (human claudin-3): does not show any binding
binding to human claudin-9 (in words) (human claudin-9): quite weak
accumulation in the kidney ([4]; 1 hr post-injection of 100 μL of 0.5 mM NPs, versus control NPs): increased
accumulation in kidneys, 12-month-old compared to 2-month-old mice ([4]; 1 hr post-injection, three mice per age): higher
NP binding to bEnd.3 cells transfected to express human claudin-1 [5]: High NP binding
Zeta Potential [2]: 7.81±0.38 mV
NP binding to ethanol-exposed bEnd.3 cells ([6]; ethanol (50mM) induced claudin-1, NP incubation 4 hrs): much higher binding
NP binding to control bEnd.3 cells ([6]; normal culture, low claudin-1 expression, AF-647 modified NPs): no binding

recombinant human claudin-1 (from UniProt O95832 1-211) (natural protein)
Kd [7]: 21 µM
